RGS4 pot = RGS4 potentiation or activation; B-score at 10 µM; actives 0.92% (n = 310,000); HEK293 M3R/inducible RGS4, carbachol calcium flux Fluo4; stronger effect = lower value;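 active means B-score of the integrated calcium signal more than 4 SD below the library mean, with starting fluorescence not abnormally high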;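 further: negative B-score means reduced calcium response which marks RGS4 activation or potentiation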
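Test system: HEK293 cells with stable M3R and inducible RGS4; also added: carbachol at ECmax as muscarinic agonist stimulus; schedule: dye loading 30 min 37 °C, buffer rest 30 min RT; technique: kinetic calcium fluorescence imaging with Fluo4-AM dye, 2 µM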
MrgX1 agonist = activates human MrgX1 receptor signaling; Q96LB2; actives 0.44% (n = 310,000); B-score at 10 µM; MrgX1-HEK293 cells, Fluo-4 calcium fluorescence, agonist mode; stronger effect = higher value;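 active means calcium response B-score plate-corrected fluorescence ratio at least 3 library SD, with starting fluorescence B-score inside 5 SD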
Target sequence (Q96LB2 whole entry, looked up): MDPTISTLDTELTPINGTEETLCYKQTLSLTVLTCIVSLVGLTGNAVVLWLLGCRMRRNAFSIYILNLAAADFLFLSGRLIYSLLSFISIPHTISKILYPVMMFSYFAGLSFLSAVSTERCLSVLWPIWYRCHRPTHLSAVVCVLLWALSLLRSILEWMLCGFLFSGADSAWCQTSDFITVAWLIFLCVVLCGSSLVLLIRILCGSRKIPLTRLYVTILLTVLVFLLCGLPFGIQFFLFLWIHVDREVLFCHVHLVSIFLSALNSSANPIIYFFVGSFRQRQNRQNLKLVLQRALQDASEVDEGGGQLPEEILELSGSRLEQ
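Test system: HEK293 cells stably expressing human MrgX1 receptor; amount: 15,000 cells per well; doses: compound delivered in addition one of three; times: overnight plating before 1 h dye loading; detection: Fluo-4 NW calcium-flux fluorescence, kinetic read; read-out basis: B-scored fluorescence response ratio; controls: positive and negative controls per plate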
MrgX1 antagonist = antagonists of human MrgX1 receptor; B-score at 10 µM; AID 588676; MRGX1-HEK293 calcium flux, Fluo-4, BAM8-22 antagonism; stronger effect = lower value; Q96LB2; actives 1.3% (n = 310,000);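 active means calcium-response B-score plate-corrected more than 3 library SD below zero, starting fluorescence within 5 deviations, no agonist response on first addition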;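 further: peak minus trough fluorescence over baseline after final BAM8-22 challenge near maximal dose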
MrgX1 PAM = human MrgX1 positive allosteric modulation, primary screen; Q96LB2; MrgX1-HEK293, Fluo-4 calcium flux, FDSS; stronger effect = higher value; B-score at 10 µM; actives 0.63% (n = 310,000); AID 588675;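 active means plate-corrected calcium response at least 3 library SD above typical, normal starting fluorescence, not activating the receptor alone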;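 further: compound read alongside a low EC10 to EC30 dose of BAM8-22 agonist; peak minus trough fluorescence over baseline measured at the second addition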
RGS4 inh = human RGS4 inhibition; P49798; HEK293 M3R/RGS4 inducible, Fluo-4 calcium flux; stronger effect = higher value; triggered by carbachol at its EC20; B-score at 10 µM; actives 0.45% (n = 310,000); AID 463165;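 active means B-score, a plate-corrected calcium signal, over three deviations above library mean, with baseline fluorescence within five deviations of library mean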;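 further: RGS4 expression induced by doxycycline in cells with stable M3 receptor; B-score is computed from the integrated fluorescence ratio over baseline after carbachol; higher B-score means a larger calcium signal and so more RGS4 inhibition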
Target sequence (P49798 whole entry, looked up): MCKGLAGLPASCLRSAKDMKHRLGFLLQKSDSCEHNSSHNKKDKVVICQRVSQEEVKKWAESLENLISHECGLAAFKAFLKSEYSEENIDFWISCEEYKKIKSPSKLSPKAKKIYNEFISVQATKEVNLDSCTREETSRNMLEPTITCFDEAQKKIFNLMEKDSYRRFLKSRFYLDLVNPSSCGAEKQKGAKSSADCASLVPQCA
MrgX1 PAM conf = human MrgX1 positive allosteric modulation, re-confirmation; activation (ratio percentage), % at 10 µM; actives 13% (n = 1,200); shares compounds with MrgX1 PAM; AID 602413; MrgX1-HEK293, Fluo-4 calcium fluorescence, FDSS;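 active means ratio at least 3 SD above the weak peptide control, stable starting fluorescence, no direct agonism earlier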;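 further: compound followed by low BAM8-22 agonist challenge near EC20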
HEK293 Ca flux = counter-screen for MrgX1 antagonists: effect in parental HEK293 cells | shares compounds with MrgX1 antagonist | Fluo-4 calcium fluorescence, FDSS | fluorescence ratio F(max-min)/F0 at 10 µM | actives 2% (n = 4,000) | AID 624111;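 active means duplicate-averaged calcium fluorescence ratio at least three times the standard deviation of buffer wells, a nonspecific response in parental cells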
HEK293 Ca counter = MrgX1 allosteric activator counter-screen hit in parental HEK293 cells; parental HEK293 calcium flux, Fluo-4 fluorescence ratio; stronger effect = higher value; shares compounds with MrgX1 antagonist; actives 0.4% (n = 4,000); fluorescence ratio F(max-min)/F0 at 10 µM;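 active means calcium fluorescence ratio, averaged over duplicates, at least 3 SD of the buffer-well ratio, meaning a nonspecific response in receptor-free cells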;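 further: untransfected parental HEK293 lacking MrgX1 used as counterscreen for MrgX1 allosteric activators; fluorescence change taken during the second addition on a kinetic imager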
HEK293 Ca cntr2 = MrgX1 activator counter-screen hit in parental HEK293 cells | AID 624115 | actives 8.7% (n = 4,000) | fluorescence ratio F(max-min)/F0 at 10 µM | Fluo-4 calcium fluorescence (FDSS); stronger effect = higher value | shares compounds with MrgX1 antagonist;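 active means calcium fluorescence ratio at least three times the spread of buffer wells, meaning a non-specific response in parental cells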
Active calls of the source: *; i = inactive; nt = no result shown. The list is not random: actives were taken first. Their share in the collection is about 3.5%.

SMILES	RGS4 pot	MrgX1 agonist	MrgX1 antagonist	MrgX1 PAM	RGS4 inh	MrgX1 PAM conf	HEK293 Ca flux	HEK293 Ca counter	HEK293 Ca cntr2
CC(=O)c1cc(CC=C(C)C)c(O)cc1O	i	i	i	9.9*	i	i	i	i	i
COC(=O)C1CCN(c2cc(Cl)nc(N)n2)CC1	i	i	i	8.1*	i	i	i	i	i
Cc1ccc(-n2c(COc3cccc(C)c3)n[nH]c2=S)cc1	i	i	i	11*	i	i	i	i	i
O=C(CSc1nc(-c2ccccc2)cs1)NCCN1C(=O)CSC1=O	i	i	i	10*	i	i	i	i	i
Cc1c(C(C)(C)C)c(C=S)n2ccccc12	i	i	i	8.5*	i	i	i	i	i
CN(C)c1ccc(C=C2C(=O)OC(C)(C(C)(C)C)OC2=O)cc1 (configuration not stated)	i	i	i	i	i	nt	nt	nt	nt
Cc1[nH]c2c(C)cccc2c(=O)c1Br	i	i	i	i	i	nt	nt	nt	nt
Cc1ccc(Nc2nnc(SCC(=O)c3ccc(Br)s3)s2)c(C)c1	i	i	i	i	i	nt	nt	nt	nt
COc1ccc(-c2cc(C(F)(F)F)nc(SCC(=O)Nc3ccc4c(c3)OCO4)n2)cc1	i	i	i	9.2*	i	i	i	i	i
O=C(Nc1cccc(C(F)(F)F)c1)C1CCN(S(=O)(=O)c2ccc(N3CCCC3=O)cc2)CC1	i	i	i	i	i	nt	nt	nt	nt
Cc1ccc(C(=O)Nc2ncnc3sc4c(c23)CCCCC4)cc1	i	i	i	6.7*	i	8.1%*	i	i	i
O=C(Cn1nnc2ccccc21)NCc1ccccc1	i	i	i	7.2*	i	i	i	i	i
CC(=O)N1c2ccc(S(=O)(=O)N(C)Cc3ccccc3)cc2CC1C (configuration not stated)	i	i	i	7.2*	i	i	i	i	i
CCN(CC(=O)Nc1ccc(NC(C)=O)cc1)c1ccc(C(F)(F)F)cn1	i	i	i	9.6*	i	i	i	i	i
COC(=O)C(Cc1ccccc1)N1CCS(=O)(=O)CC1 (configuration not stated)	i	i	i	i	i	nt	nt	nt	nt
COCCn1c(-c2ccccc2)nc2oc3cc(OC)ccc3c(=O)c2c1=O	i	i	i	i	i	nt	nt	nt	nt
O=C(Nc1ccc(OC(F)(F)F)cc1)Nc1cccnc1	i	i	i	i	i	nt	nt	nt	nt
O=C(Nc1cccnc1)c1cc(-c2ccc(Cl)cc2Cl)on1	i	i	i	i	i	nt	nt	nt	nt
COc1ccc(-c2nn(-c3ccccc3)cc2CO)cc1	i	i	i	10*	i	i	i	i	i
CC(=O)Nc1ccc2[nH]c3ccccc3c2c1	i	i	i	i	i	nt	nt	nt	nt
COC(=O)C1=C(C)NC(=O)C1(NC(=O)c1cccnc1)C(F)(F)F (configuration not stated)	i	i	i	i	i	nt	nt	nt	nt
O=C(c1cc2ccccc2oc1=O)N(Cc1ccco1)CC1CCCO1 (configuration not stated)	i	i	i	i	i	nt	nt	nt	nt
COc1ccccc1CNC(=O)c1oc2ccccc2c1C	i	i	i	6.7*	i	i	i	i	i
O=C(Nc1ccc(F)cc1)C(=O)C1C(=O)Nc2ccccc21 (configuration not stated)	i	i	i	6.6*	i	i	i	i	i
Fc1ccc(Nc2ncnc3sc4c(c23)CCC4)cc1	i	i	i	6.9*	i	i	i	i	i
SMILES	RGS4 pot	MrgX1 agonist	MrgX1 antagonist	MrgX1 PAM	RGS4 inh	MrgX1 PAM conf	HEK293 Ca flux	HEK293 Ca counter	HEK293 Ca cntr2
COc1cccc(CN2C(=O)C3CCCN3c3ccc(S(=O)(=O)N4CCOCC4)cc32)c1 (configuration not stated)	i	i	i	i	i	nt	nt	nt	nt
COc1ccc(-c2cc(=O)oc3cc(OCC(=O)NCc4ccccn4)ccc23)cc1	i	i	i	i	i	nt	nt	nt	nt
CN1CCN(Cc2cn[nH]c2-c2ccc(F)cc2F)[C@@H](c2ccccc2)C1	i	i	i	i	i	nt	nt	nt	nt
COc1ccccc1N(CC(=O)NCCSCc1ccccc1)S(C)(=O)=O	i	i	i	i	i	nt	nt	nt	nt
C=C(C)COc1ccc(-c2[nH]ncc2-c2ccccc2)c(O)c1	i	i	i	16*	i	14%*	i	i	i
COc1ccc(Br)cc1S(=O)(=O)Nc1cccc(C)n1	i	i	i	12*	i	i	i	i	i
COC(=O)c1ccc(NC(=O)Cn2nc(C)cc2C)cc1	i	i	i	i	i	nt	nt	nt	nt
Cc1cc(NS(=O)(=O)c2ccc(Nc3nc(-c4sc(N)nc4C)cs3)cc2)no1	i	i	i	i	i	nt	nt	nt	nt
CCCc1cc(-c2n[nH]c(=S)n2-c2cccc(C)c2)cs1	i	i	i	8*	i	i	i	i	i
Cc1ccccc1Nc1ncnc2c1cnn2-c1ccccc1	i	i	i	11*	i	i	i	i	i
N#Cc1ccsc1NC(=O)CCc1ccccc1	i	i	i	i	i	nt	nt	nt	nt
O=C(CN(C(=O)c1csnn1)c1cccc2ccccc12)NCc1ccc(F)cc1	i	i	i	i	i	nt	nt	nt	nt
CCOc1ccc2cc(C#N)c(SCC(=O)NC(C)CC)nc2c1 (configuration not stated)	i	i	i	i	i	nt	nt	nt	nt

Source: PubChem BioAssay
